# Measured values published in ChEMBL document CHEMBL2417469, “Synthesis of novel analogs of 2-pyrazoline obtained from [(7-chloroquinolin-4-yl)amino]chalcones and hydrazine as potential antitumor and antimalarial agents” (Eur J Med Chem, 2013).
# Experiments:
# Type in all cases: functional
# KM12 = assay: Cytotoxicity against human KM12 cells after 48 hrs by SRB assay; conditions: KM12, 48 h
# In short: (§1)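 NCI 60-cell-line screen. Cells preincubated 24 h at 37 °C, 5% CO2; time-zero plates TCA-fixed. Compounds dissolved in DMSO and tested at five concentrations (100, 10, 1.0, 0.1, 0.01 µM) for 48 h continuous exposure. Adherent cells fixed with cold TCA (10% final), then SRB stained; absorbance at 515 nm. GI50, TGI and LC50 calculated from growth relative to time-zero and untreated controls.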
# SF-295 = assay: Cytotoxicity against human SF295 cells after 48 hrs by SRB assay; conditions: SF-295, 48 h; in short: as §1
# MDA-MB-231 = assay: Cytotoxicity against human MDA-MB-231 cells after 48 hrs by SRB assay; conditions: MDA-MB-231, 48 h; in short: as §1
# HL-60(TB) = assay: Cytotoxicity against human HL-60(TB) cells after 48 hrs by SRB assay; conditions: HL-60, 48 h; in short: as §1
# U-251 = assay: Cytotoxicity against human U251 cells after 48 hrs by SRB assay; conditions: U-251, 48 h
# In short: (§2)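 NCI 60-cell screen. Cells grew 24 h (37 °C, 5% CO2) before compound was added. Compounds were in DMSO and diluted in medium with gentamicin, then tested at five levels (100, 10, 1.0, 0.1, 0.01 µM) with 48 h continuous exposure. Adherent cells were fixed with TCA (10% final) and stained with 0.4% SRB, absorbance read at 515 nm. A time-zero plate was included. LC50 is the concentration giving 50% loss of protein relative to time zero.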
# CAKI-1 = assay: Cytotoxicity against human Caki1 cells after 48 hrs by SRB assay; conditions: CAKI-1, 48 h; in short: as §1
# Hs-578T = assay: Cytotoxicity against human Hs578T cells after 48 hrs by SRB assay; in short: as §1
# PC-3 = assay: Cytotoxicity against human PC3 cells after 48 hrs by SRB assay; conditions: PC-3, 48 h; in short: as §1
# MDA-MB-468 = assay: Cytotoxicity against human MDA-MB-468 cells after 48 hrs by SRB assay; conditions: MDA-MB-468, 48 h; in short: as §1
# COLO 205 = assay: Cytotoxicity against human COLO205 cells after 48 hrs by SRB assay; conditions: COLO 205, 48 h; in short: as §1
# HCT-15 = assay: Cytotoxicity against human HCT15 cells after 48 hrs by SRB assay; conditions: HCT-15, 48 h; in short: as §1
# A498 = assay: Cytotoxicity against human A498 cells after 48 hrs by SRB assay; conditions: A498, 48 h, read-out: LC50 (the source's name); in short: as §1
# SF-539 = assay: Cytotoxicity against human SF539 cells after 48 hrs by SRB assay; conditions: SF-539, 48 h; in short: as §1
# RXF 393 = assay: Cytotoxicity against human RXF393 cells after 48 hrs by SRB assay; conditions: RXF 393, 48 h; in short: as §1
# SK-OV-3 = assay: Cytotoxicity against human SKOV3 cells after 48 hrs by SRB assay; conditions: SK-OV-3, 48 h; in short: as §1
# DU-145 = assay: Cytotoxicity against human DU145 cells after 48 hrs by SRB assay; conditions: DU-145, 48 h; in short: as §1
# TK-10 = assay: Cytotoxicity against human TK10 cells after 48 hrs by SRB assay; conditions: TK-10, 48 h; in short: as §2
# Malme-3M = assay: Cytotoxicity against human MALME-3M cells after 48 hrs by SRB assay; in short: as §1
# SNB-75 = assay: Cytotoxicity against human SNB75 cells after 48 hrs by SRB assay; conditions: SNB-75, 48 h; in short: as §2
# BT-549 = assay: Cytotoxicity against human BT549 cells after 48 hrs by SRB assay; conditions: BT-549, 48 h; in short: as §1
# UACC-62 = assay: Cytotoxicity against human UACC62 cells after 48 hrs by SRB assay; conditions: UACC-62, 48 h; in short: as §2
# CCRF-CEM = assay: Cytotoxicity against human CCRF-CEM cells after 48 hrs by SRB assay; in short: as §1
# OVCAR-4 = assay: Cytotoxicity against human OVCAR4 cells after 48 hrs by SRB assay; conditions: OVCAR-4, 48 h; in short: as §1
# M14 = assay: Cytotoxicity against human M14 cells after 48 hrs by SRB assay; conditions: M14, 48 h; in short: as §1
# SR = assay: Cytotoxicity against human SR cells after 48 hrs by SRB assay; in short: as §2
# LOX IMVI = assay: Cytotoxicity against human LOXIMVI cells after 48 hrs by SRB assay; in short: as §1
# SW-620 = assay: Cytotoxicity against human SW620 cells after 48 hrs by SRB assay; conditions: SW-620, 48 h; in short: as §2
# UACC-257 = assay: Cytotoxicity against human UACC257 cells after 48 hrs by SRB assay; conditions: UACC-257, 48 h; in short: as §2
# IGROV-1 = assay: Cytotoxicity against human IGROV1 cells after 48 hrs by SRB assay; conditions: IGROV-1, 48 h; in short: as §1
# A549 = assay: Cytotoxicity against human A549/ATCC cells after 48 hrs by SRB assay; conditions: A549, 48 h; in short: as §1
# UO-31 = assay: Cytotoxicity against human UO31 cells after 48 hrs by SRB assay; conditions: UO-31, 48 h; in short: as §2
# NCI-H23 = assay: Cytotoxicity against human NCI-H23 cells after 48 hrs by SRB assay; conditions: NCI-H23, 48 h; in short: as §1
# HT-29 = assay: Cytotoxicity against human HT-29 cells after 48 hrs by SRB assay; conditions: HT-29, 48 h; in short: as §1
# MOLT-4 = assay: Cytotoxicity against human MOLT4 cells after 48 hrs by SRB assay; conditions: MOLT-4, 48 h; in short: as §1
# 786-0 = assay: Cytotoxicity against human 786-0 cells after 48 hrs by SRB assay; conditions: 786-0, 48 h; in short: as §1
# NCI/ADR-RES = assay: Cytotoxicity against human NCI/ADR-RES cells after 48 hrs by SRB assay; in short: as §1
# [1] = read-out: LC50 (the source's name)
compound,measurement,setting,value
Cc1ccc(C2CC(c3ccc(Nc4ccnc5cc(Cl)ccc45)cc3)=NN2C=O)cc1 (stereo unspecified),GI50,KM12,6.64 µM
same,LC50 (concentration killing 50% of cells),KM12,> 100 µM
same,GI50,SF-295,4 µM
same,LC50,SF-295,> 100 µM
same,GI50,MDA-MB-231,6.09 µM
same,LC50 (concentration killing 50% of cells present at time zero),MDA-MB-231,> 100 µM
same,GI50,HL-60(TB),2.27 µM
same,CC50,HL-60(TB); [1],> 100 µM
same,GI50,U-251,> 100 µM
same,CC50,U-251; [1],> 100 µM
same,GI50,CAKI-1,> 100 µM
same,LC50,CAKI-1,> 100 µM
same,GI50,Hs-578T,5.64 µM
same,LC50 (50% net cell kill),Hs-578T,> 100 µM
same,GI50,PC-3,4.61 µM
same,LC50,PC-3,> 100 µM
same,GI50,MDA-MB-468,1.51 µM
same,LC50,MDA-MB-468,> 100 µM
same,GI50,COLO 205,4.59 µM
same,LC50,COLO 205,> 100 µM
same,GI50,HCT-15,2.78 µM
same,LC50 (concentration killing 50% of cells relative to time zero),HCT-15,> 100 µM
same,CC50,A498,> 100 µM
same,GI50,SF-539,> 100 µM
same,CC50,SF-539; [1],> 100 µM
same,GI50,RXF 393,4.89 µM
same,LC50 (concentration killing 50% of cells),RXF 393,> 100 µM
same,GI50,SK-OV-3,> 100 µM
same,LC50 (concentration killing 50% of cells),SK-OV-3,> 100 µM
same,GI50,DU-145,> 100 µM
same,LC50 (concentration killing 50% of cells),DU-145,> 100 µM
same,GI50,TK-10,> 100 µM
same,LC50 (concentration giving 50% cell loss vs time zero),TK-10,> 100 µM
same,GI50,Malme-3M,> 100 µM
same,LC50,Malme-3M,> 100 µM
same,GI50,SNB-75,> 100 µM
same,LC50 (50% net cell kill),SNB-75,> 100 µM
same,GI50,BT-549,1.65 µM
same,LC50 (50% net cell kill vs time zero),BT-549,> 100 µM
same,GI50,UACC-62,4.13 µM
same,CC50,UACC-62; [1],> 100 µM
same,GI50,CCRF-CEM,2.25 µM
same,LC50 (concentration killing 50% of cells relative to time zero),CCRF-CEM,> 100 µM
same,GI50,OVCAR-4,5.15 µM
same,LC50,OVCAR-4,> 100 µM
same,GI50,M14,6.88 µM
same,CC50,M14; [1],> 100 µM
same,GI50,SR,3.18 µM
same,LC50,SR,> 100 µM
same,GI50,LOX IMVI,4.11 µM
same,LC50,LOX IMVI,> 100 µM
same,GI50,SW-620,> 100 µM
same,LC50,SW-620,> 100 µM
same,GI50,UACC-257,> 100 µM
same,LC50,UACC-257,> 100 µM
same,GI50,IGROV-1,26.6 µM
same,LC50 (concentration killing 50% of cells relative to time zero),IGROV-1,> 100 µM
same,GI50,A549,9.86 µM
same,CC50,A549; [1],> 100 µM
same,GI50,UO-31,5.49 µM
same,LC50,UO-31,> 100 µM
same,GI50,NCI-H23,6.93 µM
same,CC50,NCI-H23; [1],> 100 µM
same,GI50,HT-29,6.09 µM
same,LC50,HT-29,> 100 µM
same,GI50,MOLT-4,5.13 µM
same,LC50,MOLT-4,> 100 µM
same,GI50,786-0,50.9 µM
same,LC50,786-0,> 100 µM
same,GI50,NCI/ADR-RES,5.22 µM
same,CC50,NCI/ADR-RES; [1],> 100 µM
